Measured values from ChEMBL document CHEMBL2150943, “SAR and LC/MS studies of β-lactamic inhibitors of human fatty acid amide hydrolase (hFAAH): evidence of a nonhydrolytic process” (J Med Chem, 2011).
Values joined by “and” are separate entries in the source; they are usually repeats but may differ in a detail not shown here. Equal entries are not always repeated. Active and inactive are the calls of the source. No cut-off for these calls is given here.

Assays:
[1] = molecular target: T1, Fatty-acid amide hydrolase 1 (Mus musculus) (UniProt O08914); test: Activity of mouse liver homogenate FAAH assessed as compound hydrolysis at 10^-5 M after 90 mins by HPLC/MS analysis in presence of PF-750; format: tissue-based
T1 sequence (whole entry): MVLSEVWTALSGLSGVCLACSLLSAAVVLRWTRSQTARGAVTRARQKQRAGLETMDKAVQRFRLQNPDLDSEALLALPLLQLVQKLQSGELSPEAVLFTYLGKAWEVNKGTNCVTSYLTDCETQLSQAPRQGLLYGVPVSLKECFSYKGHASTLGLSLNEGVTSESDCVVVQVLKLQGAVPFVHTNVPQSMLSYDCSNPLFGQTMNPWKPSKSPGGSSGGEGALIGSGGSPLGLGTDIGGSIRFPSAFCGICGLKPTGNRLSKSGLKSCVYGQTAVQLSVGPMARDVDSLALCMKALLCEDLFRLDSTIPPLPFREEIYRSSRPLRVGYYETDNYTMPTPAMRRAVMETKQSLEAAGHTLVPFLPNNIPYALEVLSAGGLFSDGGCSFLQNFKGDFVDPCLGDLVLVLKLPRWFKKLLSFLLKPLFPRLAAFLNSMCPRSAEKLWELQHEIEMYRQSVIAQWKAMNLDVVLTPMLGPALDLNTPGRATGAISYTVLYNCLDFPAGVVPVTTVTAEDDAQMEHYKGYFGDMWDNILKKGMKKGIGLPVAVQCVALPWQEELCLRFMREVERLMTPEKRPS
Method in brief: (§1)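 Mouse liver homogenate (800g supernatant from Tris pH 7.4; 22.5 μg/tube) incubated with compound in TE buffer (10 mM Tris-HCl, 1 mM EDTA, 0.1% BSA, pH 7.4), 37 °C, 90 min, with or without preincubation with FAAH inhibitor (5.10^-5 M). Parent and ring-opened product measured by HPLC/MS as AUC ratio to internal standard, normalized to heat-inactivated homogenate. Three independent experiments in duplicate.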

[2] = molecular target: T2, Fatty-acid amide hydrolase 1 (Homo sapiens) (UniProt O00519); test: Activity of human recombinant FAAH assessed as compound hydrolysis at 10^-5 M after 90 mins by HPLC/MS analysis in presence of PF-750
T2 sequence (whole entry): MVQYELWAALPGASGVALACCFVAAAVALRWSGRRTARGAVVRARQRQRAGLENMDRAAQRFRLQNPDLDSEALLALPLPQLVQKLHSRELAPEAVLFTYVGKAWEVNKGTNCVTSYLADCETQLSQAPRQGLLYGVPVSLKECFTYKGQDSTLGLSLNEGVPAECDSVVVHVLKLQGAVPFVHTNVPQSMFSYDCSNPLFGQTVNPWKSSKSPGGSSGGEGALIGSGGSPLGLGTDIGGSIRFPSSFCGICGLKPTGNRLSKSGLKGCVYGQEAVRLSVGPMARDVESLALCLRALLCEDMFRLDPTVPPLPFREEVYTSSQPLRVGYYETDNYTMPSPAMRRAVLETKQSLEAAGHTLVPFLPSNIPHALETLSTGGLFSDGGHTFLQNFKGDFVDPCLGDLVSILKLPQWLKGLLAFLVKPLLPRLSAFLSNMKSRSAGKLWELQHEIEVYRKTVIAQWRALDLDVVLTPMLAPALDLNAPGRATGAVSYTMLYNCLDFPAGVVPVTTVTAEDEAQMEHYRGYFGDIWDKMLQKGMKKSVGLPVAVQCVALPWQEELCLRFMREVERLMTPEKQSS
Method in brief: (§2)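 Recombinant human FAAH (90 μg/tube), made in-house, incubated with compound in TE buffer (10 mM Tris-HCl, 1 mM EDTA, 0.1% w/v BSA, pH 7.4) at 37 °C for 90 min, with or without preincubation with FAAH inhibitor at 5.10^-5 M. Proteins precipitated by centrifugation and supernatant concentrated. Parent [M+H]+ quantified by HPLC/MS as AUC ratio to internal standard, normalized to boiled-enzyme blank. Three independent experiments in duplicate.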

[3] = molecular target: T1, Fatty-acid amide hydrolase 1 (Mus musculus); test: Activity of mouse liver homogenate FAAH assessed as compound hydrolysis at 10^-5 M after 90 mins by HPLC/MS analysis in presence of URB-597; format: tissue-based; method in brief: as §1
[4] = molecular target: T2, Fatty-acid amide hydrolase 1 (Homo sapiens); test: Activity of human recombinant FAAH assessed as compound hydrolysis at 10^-5 M after 90 mins by HPLC/MS analysis in presence of URB-597; method in brief: as §2
[5] = molecular target: T2, Fatty-acid amide hydrolase 1 (Homo sapiens); test: Activity of human recombinant FAAH assessed as compound hydrolysis at 10^-5 M after 90 mins by HPLC/MS analysis; method in brief: as §2
[6] = molecular target: T1, Fatty-acid amide hydrolase 1 (Mus musculus); test: Activity of mouse liver homogenate FAAH assessed as compound hydrolysis at 10^-5 M after 90 mins by HPLC/MS analysis; format: tissue-based; method in brief: as §1
[7] = molecular target: T3, Fatty-acid amide hydrolase 1 (Homo sapiens, UniProt O00519); test: Reversible inhibition of human recombinant FAAH assessed as hydrolysis of [3H]-AEA after 10 mins by liquid scintillation counting
T3 sequence (O00519 whole entry): T2 sequence (whole entry)
Method in brief: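 In-house recombinant human FAAH (6 μg) in 10 mM Tris-HCl, 1 mM EDTA, 0.1% (w/v) BSA, pH 7.4. Compound in DMSO, or DMSO alone, with [3H]-AEA (2 μM final, 50,000 dpm) for 10 min at 37 °C. Stopped on ice with chloroform/methanol (1:1). Aqueous phase counted for [3H]-ethanolamine; buffer-only blank subtracted. IC50 from three independent experiments in duplicate.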

[8] = molecular target: T3, Fatty-acid amide hydrolase 1; test: Irreversible inhibition of human recombinant FAAH assessed as hydrolysis of [3H]-AEA after 10 mins by liquid scintillation counting
[9] = Metabolic stability of the compound in mouse liver homogenate assessed as compound hydrolysis at 10^-5 M after 90 mins by HPLC/MS analysis; format: ADME, tissue-based; settings: read-out: Drug metabolism
Method in brief: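 Mouse liver homogenised in Tris buffer pH 7.4 and spun at 800g for 15 min; supernatant used (22.5 μg/tube). Compound incubated in TE buffer (10 mM Tris-HCl, 1 mM EDTA, 0.1% BSA, pH 7.4) for 90 min at 37 °C. Proteins removed and supernatant concentrated. HPLC/MS followed the parent [M+H]+ AUC against an internal standard, normalised to boiled homogenate. Mean ± SEM, 3 experiments in duplicate.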

SMILES	IC50 ([7]; read-out: IC50)	IC50 ([7]; read-out: pIC50 (converted))	Activity [1]	Activity [2]	Activity [3]	Activity [4]	Activity [5]	metabolised at 1.5 h, 10 µM [9]	further results
CCCCC/C=C\C/C=C\C/C=C\C/C=C\CCCC(=O)NCCO	–	–	inactive	inactive	inactive	inactive	Active	–	Activity [6]: Active
C=CCCC(=O)N1C[C@@H]([C@@H](C)OCCCCc2ccccc2)C1=O	–	–	Active	inactive	inactive	inactive	inactive	> 80%	IC50 [8]: 0.008 µM and 0.00813 µM
C=CCCC(=O)N1C[C@@H]([C@@H](C)OC(=O)CCCc2ccccc2)C1=O	–	–	–	–	–	–	–	> 80%	pIC50 [7]: 8.27

The next lines start with results.

IC50 ([7]; read-out: IC50)	IC50 ([7]; read-out: pIC50 (converted))	SMILES	Activity [1]	Activity [2]	Activity [3]	Activity [4]	Activity [5]	metabolised at 1.5 h, 10 µM [9]	further results
82.8 µM	83.2 µM	C=CCCCN1C[C@@H]([C@@H](C)OC(=O)CCCc2ccccc2)C1=O	–	–	–	–	–	–	–
2.9 µM	2.88 µM	C=CCCC(=O)N1CC([C@@H](C)OCCCCc2ccccc2)C1	–	–	–	–	–	–	–
